Experimental findings from ChEMBL document CHEMBL1154950, “Biochemical analysis of cellular target of S-trityl-L-cysteine derivatives using affinity matrix” (Bioorg Med Chem Lett, 2010) are described below.

Assay type in all cases: cell-based
Common to all, as to conditions: HCT-116

The target of experiment [1] is T1, Kinesin-like protein KIF11 (Homo sapiens) (UniProt P52732).
T1 sequence (whole entry): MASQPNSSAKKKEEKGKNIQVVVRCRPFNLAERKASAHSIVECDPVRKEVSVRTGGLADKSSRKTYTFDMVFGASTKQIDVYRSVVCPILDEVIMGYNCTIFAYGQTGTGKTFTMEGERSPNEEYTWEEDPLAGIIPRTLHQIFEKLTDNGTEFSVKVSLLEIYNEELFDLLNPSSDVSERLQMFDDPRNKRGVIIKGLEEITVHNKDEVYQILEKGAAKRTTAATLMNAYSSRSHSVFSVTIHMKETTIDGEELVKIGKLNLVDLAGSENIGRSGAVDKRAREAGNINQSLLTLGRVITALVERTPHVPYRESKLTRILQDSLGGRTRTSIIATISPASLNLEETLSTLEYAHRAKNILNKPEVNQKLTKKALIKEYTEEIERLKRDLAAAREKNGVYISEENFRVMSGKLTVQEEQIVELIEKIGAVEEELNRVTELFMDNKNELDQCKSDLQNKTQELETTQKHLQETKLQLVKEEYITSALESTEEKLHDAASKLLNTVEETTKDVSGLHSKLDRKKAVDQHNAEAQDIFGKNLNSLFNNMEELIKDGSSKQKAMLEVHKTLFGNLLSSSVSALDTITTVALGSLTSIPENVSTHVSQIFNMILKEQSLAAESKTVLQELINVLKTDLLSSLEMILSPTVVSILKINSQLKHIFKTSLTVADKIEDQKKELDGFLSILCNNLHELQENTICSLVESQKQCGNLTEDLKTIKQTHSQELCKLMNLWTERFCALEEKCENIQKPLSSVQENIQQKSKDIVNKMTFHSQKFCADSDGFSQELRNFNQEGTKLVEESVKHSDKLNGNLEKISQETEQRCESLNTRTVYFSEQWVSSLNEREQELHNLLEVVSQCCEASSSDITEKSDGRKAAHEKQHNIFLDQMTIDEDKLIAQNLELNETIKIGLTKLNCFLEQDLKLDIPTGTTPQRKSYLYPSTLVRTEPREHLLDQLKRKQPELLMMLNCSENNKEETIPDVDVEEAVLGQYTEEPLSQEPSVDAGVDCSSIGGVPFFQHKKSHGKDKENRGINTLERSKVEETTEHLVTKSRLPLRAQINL
In words: Displacement of affinity bead (R)-2-Amino-N-{2-[2-(2-amino-ethoxy)-ethoxy]-ethyl}-3-[(4-methoxy-phenyl)-diphenyl-methylsulfanyl]-propionamide from KSP in human HCT116 cells after 2 hrs by Western blot analysis. In short, it runs like this:
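This is a cell-free competition assay. Drug-immobilized or ethanolamine control beads were washed and resuspended in binding buffer containing DMSO or compound in DMSO. They were rotated for 2 h at 4 °C with 50 mg/mL BSA and 8 mg/mL HCT116 cytoplasmic extract (freeze–thaw lysate). Beads were washed three times, and KSP on the beads and in the supernatant was assessed by anti-KSP Western blot.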

The target in experiment [2] is T1, Kinesin-like protein KIF11 (Homo sapiens). The experiment is described as follows: Competitive inhibition of affinity bead (R)-2-Amino-N-{2-[2-(2-amino-ethoxy)-ethoxy]-ethyl}-3-[(4-methoxy-phenyl)-diphenyl-methylsulfanyl]-propionamide binding to KSP in human HCT116 cells at 10 umol/L pretreated for 3 hrs by Western blot analysis. A general note: Immunoblotting shows a protein as a band on a membrane.

Experiment [3] has the same target. The experiment is described as follows: Inhibition of affinity bead (R)-2-Amino-N-{2-[2-(2-amino-ethoxy)-ethoxy]-ethyl}-3-[(4-methoxy-phenyl)-diphenyl-methylsulfanyl]-propionamide binding to KSP in human HCT116 cells pretreated for 3 hrs by Western blot analysis.
Experiment [4] has the same target. In words: Competitive inhibition of affinity bead (R)-2-Amino-N-{2-[2-(2-amino-ethoxy)-ethoxy]-ethyl}-3-[(4-methoxy-phenyl)-diphenyl-methylsulfanyl]-propionamide binding to KSP in human HCT116 cells at >30 umol/L pretreated for 3 hrs by Western blot analysis.

The structures appear in SMILES notation. The source made the active and inactive calls. No cut-off for these calls is given here.

`N[C@@H](CSC(c1ccccc1)(c1ccccc1)c1ccc(C(F)(F)F)cc1)C(=O)O`: in experiment [1], the Activity result was “Dose-dependent effect”. The outcome in experiment [2] was Active. Further, the inhibition entry in experiment [3] is “Active”.

With `CC1(C)CC(=O)C2=C(C1)NC(=S)NC2c1cccc(O)c1` (stereo not drawn), in experiment [2], the outcome was Active.

Turning to `NS(=O)(=O)Nc1ccc(-c2ccc(C(F)(F)F)cn2)cc1`, the result in experiment [2] was inactive. Besides, the outcome in experiment [4] was Active.

Turning to `N[C@@H](CSC(c1ccccc1)c1ccccc1)C(=O)O`, in experiment [1], the result was inactive. The inhibition result in experiment [3] is “inactive”.
